Data from ChEMBL document CHEMBL2331483, “3-Hydroxypyridin-2-thione as novel zinc binding group for selective histone deacetylase inhibition” (J Med Chem, 2013).
Active and inactive are the calls of the source. No cut-off for these calls is given here.

How the values were obtained:
[1] = biological target: T1, Histone deacetylase 8 (Homo sapiens) (UniProt Q9BY41); assay: (§1) Inhibition of HDAC8 (unknown origin) after 60 mins by SAMDI […] analysis
T1 sequence (whole entry): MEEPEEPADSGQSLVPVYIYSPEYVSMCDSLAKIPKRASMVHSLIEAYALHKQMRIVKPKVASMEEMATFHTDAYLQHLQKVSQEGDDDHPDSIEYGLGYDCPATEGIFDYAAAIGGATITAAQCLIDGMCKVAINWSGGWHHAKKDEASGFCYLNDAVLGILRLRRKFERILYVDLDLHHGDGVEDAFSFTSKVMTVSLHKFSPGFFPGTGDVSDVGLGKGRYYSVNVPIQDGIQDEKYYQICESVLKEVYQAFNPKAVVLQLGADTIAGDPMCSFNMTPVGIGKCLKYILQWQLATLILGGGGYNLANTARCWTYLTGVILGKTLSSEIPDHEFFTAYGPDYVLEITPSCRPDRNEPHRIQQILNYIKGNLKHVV

[2] = biological target: Histone deacetylase 1 (Homo sapiens) (UniProt Q13547); assay: Inhibition of HDAC1 (unknown origin) after 60 mins by SAMDI […] analysis
Histone deacetylase 1 (Homo sapiens), sequence (Q13547 whole entry, canonical isoform): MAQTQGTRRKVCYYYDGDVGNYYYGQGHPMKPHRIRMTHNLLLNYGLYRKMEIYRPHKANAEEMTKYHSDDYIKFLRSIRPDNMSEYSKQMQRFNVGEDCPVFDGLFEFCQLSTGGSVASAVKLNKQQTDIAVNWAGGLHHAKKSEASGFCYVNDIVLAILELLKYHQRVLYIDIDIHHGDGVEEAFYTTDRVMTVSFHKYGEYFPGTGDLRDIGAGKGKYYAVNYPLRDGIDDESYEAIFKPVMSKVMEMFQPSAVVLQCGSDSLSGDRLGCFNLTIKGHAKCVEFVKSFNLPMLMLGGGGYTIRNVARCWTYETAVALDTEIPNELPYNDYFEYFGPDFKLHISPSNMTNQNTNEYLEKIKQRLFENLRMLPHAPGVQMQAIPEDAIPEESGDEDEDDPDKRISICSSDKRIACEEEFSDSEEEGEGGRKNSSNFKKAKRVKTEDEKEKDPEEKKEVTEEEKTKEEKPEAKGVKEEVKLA
Outline: (§2)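 Label-free SAMDI deacetylase assay: isoform-optimized peptide substrate (50 μM) with enzyme (250 nM) and inhibitor, 60 min at 37°C. Reactions were quenched with TSA, immobilized on maleimide monolayers, washed and read by MALDI-MS. Yield came from substrate and deacetylated product peak intensities, in triplicate.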

[3] = biological target: T2, Protein deacetylase HDAC6 (Homo sapiens) (UniProt Q9UBN7); assay: Inhibition of HDAC6 (unknown origin) after 60 mins by SAMDI mass spectrometric analysis
T2 sequence (whole entry): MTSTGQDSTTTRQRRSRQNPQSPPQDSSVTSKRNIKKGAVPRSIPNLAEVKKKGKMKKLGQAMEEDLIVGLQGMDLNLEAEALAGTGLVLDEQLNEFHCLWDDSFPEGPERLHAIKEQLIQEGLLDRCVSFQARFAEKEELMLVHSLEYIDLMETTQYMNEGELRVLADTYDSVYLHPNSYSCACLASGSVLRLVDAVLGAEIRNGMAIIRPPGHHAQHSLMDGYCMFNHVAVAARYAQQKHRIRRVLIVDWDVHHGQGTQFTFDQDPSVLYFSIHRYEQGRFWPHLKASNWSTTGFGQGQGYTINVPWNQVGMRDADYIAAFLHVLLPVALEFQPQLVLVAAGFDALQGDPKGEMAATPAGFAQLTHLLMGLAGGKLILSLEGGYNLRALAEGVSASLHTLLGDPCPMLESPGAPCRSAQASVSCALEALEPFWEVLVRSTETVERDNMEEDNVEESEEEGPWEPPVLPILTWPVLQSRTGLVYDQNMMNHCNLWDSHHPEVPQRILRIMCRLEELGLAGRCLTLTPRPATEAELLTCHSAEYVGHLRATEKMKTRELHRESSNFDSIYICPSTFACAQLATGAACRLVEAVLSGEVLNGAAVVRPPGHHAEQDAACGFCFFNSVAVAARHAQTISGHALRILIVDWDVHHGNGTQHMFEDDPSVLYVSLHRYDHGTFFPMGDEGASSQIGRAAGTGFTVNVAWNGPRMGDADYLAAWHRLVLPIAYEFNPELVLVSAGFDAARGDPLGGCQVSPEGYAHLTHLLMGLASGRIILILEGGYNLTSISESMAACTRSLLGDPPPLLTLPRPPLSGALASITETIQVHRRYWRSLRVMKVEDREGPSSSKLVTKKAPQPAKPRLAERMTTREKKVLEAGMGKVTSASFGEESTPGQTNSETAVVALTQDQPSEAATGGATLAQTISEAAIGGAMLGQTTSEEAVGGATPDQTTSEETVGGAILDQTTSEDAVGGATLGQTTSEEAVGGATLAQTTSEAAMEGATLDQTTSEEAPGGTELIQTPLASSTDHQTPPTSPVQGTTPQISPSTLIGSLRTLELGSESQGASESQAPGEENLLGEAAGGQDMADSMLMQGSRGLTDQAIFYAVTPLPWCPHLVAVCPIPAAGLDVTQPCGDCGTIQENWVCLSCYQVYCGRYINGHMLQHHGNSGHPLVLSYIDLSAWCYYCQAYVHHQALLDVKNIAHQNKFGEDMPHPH

[4] = Aqueous solubility of the compound; type: physicochemical; conditions: buffer
Jurkat = assay: cells; type: functional, cell-based, Homo sapiens
DU-145 = assay: Cytotoxicity against human DU145 cells assessed as growth inhibition by MTS assay; type: functional, cell-based
Outline: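 Cells kept at 37°C in 5% CO2. DU-145 grew in EMEM and LNCaP in RPMI 1640, each with 10% FBS. Cells were plated 24 h before compound treatment, with top concentration 20 μM and final DMSO 0.1%. Viability was read by MTS per the kit protocol. IC50 is mean ± SD from at least 2 independent triplicate experiments.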

LNCaP = assay: Cytotoxicity against human LNCAP cells assessed as growth inhibition by MTS assay; type: functional, cell-based
Outline: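 Cells kept at 37°C in 5% CO2. Cells were plated 24 h before compound treatment, with top concentration 20 μM and final DMSO 0.1%. Viability was read by MTS per the kit protocol. IC50 is mean ± SD from at least 2 independent triplicate experiments.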

[5] = biological target: T2, Protein deacetylase HDAC6 (Homo sapiens); assay: Inhibition of HDAC6 (unknown origin) at 10 uM after 60 mins by SAMDI […] analysis relative to control; outline: as §2
Histone deacetylase 8 = biological target: T3, Histone deacetylase 8 (Homo sapiens, UniProt Q9BY41); assay: as §1
T3 sequence (Q9BY41 whole entry): T1 sequence (whole entry)

[6] = biological target: T1, Histone deacetylase 8 (Homo sapiens); assay: Inhibition of HDAC8 (unknown origin) at 10 uM after 60 mins by SAMDI […] analysis relative to control; outline: as §2
[7] = Homo sapiens, Jurkat, 72 h, read-out: IC50
[8] = Homo sapiens, DU-145, read-out: IC50
[9] = Homo sapiens, LNCaP, read-out: IC50

| Structure (SMILES) | inhibition [1] | inhibition [2] | inhibition [3] | further results |
| --- | --- | --- | --- | --- |
| Cc1ccccc1-c1ccc(Cn2cccc(O)c2=O)cc1 | inactive | inactive | inactive |  |
| CN(C)c1ccc(-c2ccc(Cn3cccc(O)c3=S)cc2)cc1 |  |  |  | solubility [4]: < 65 µg/mL; IC50 (Jurkat; [7]): 10.6 µM; IC50 (DU-145; [8]): > 20 µM; IC50 (LNCaP; [9]): 16.2 µM; inhibition [5]: < 20% |
| O=c1c(O)cccn1Cc1ccc(-c2ccncc2)cc1 | inactive | inactive | inactive |  |
| Cn1cccc(O)c1=O | inactive | inactive | inactive |  |
| N#Cc1cccc(-c2ccc(Cn3cccc(O)c3=S)cc2)c1 |  |  |  | inhibition [5]: 44% |
| N#Cc1cccc(-c2ccc(Cn3cccc(O)c3=O)cc2)c1 | inactive | inactive | inactive |  |
| Cc1ccccc1-c1ccc(Cn2cccc(O)c2=S)cc1 |  |  |  | IC50 (LNCaP; [9]): 7.75 µM |
| N#Cc1ccc(-c2ccc(Cn3cccc(O)c3=O)cc2)cc1 | inactive | inactive | inactive |  |
| Oc1ccc[nH]c1=S |  |  |  | solubility [4]: < 65 µg/mL; IC50 (Jurkat; jurkat): Not Active; IC50 (DU-145; du-145): Not Active; IC50 (LNCaP; lncap): Not Active |
| O=c1c(O)cccn1Cc1ccc(-c2ccccc2)cc1 | inactive | inactive | inactive |  |
| Cc1cccc(-c2ccc(Cn3cccc(O)c3=O)cc2)c1 | inactive | inactive | inactive |  |
| CN(C)c1ccc(-c2ccc(Cn3cccc(O)c3=O)cc2)cn1 | inactive | inactive | inactive |  |
| Cc1ccc(-c2ccc(Cn3cccc(O)c3=O)cc2)cc1 | inactive | inactive | inactive |  |
| O=c1c(O)cccn1Cc1ccccc1 | inactive | inactive | inactive |  |
| Oc1cccn(Cc2cn(-c3ccccc3)nn2)c1=S |  |  |  | IC50 (Jurkat; [7]): 4.68 µM; IC50 (DU-145; [8]): > 20 µM; IC50 (LNCaP; [9]): 13.1 µM; IC50 (Histone deacetylase 8): 1570 nM |
| CN(C)c1ccc(-c2ccc(Cn3cccc(O)c3=O)cc2)cc1 | inactive | inactive | inactive |  |
| CN(C)c1ccc(-c2ccc(Cn3cccc(O)c3=S)cc2)cn1 |  |  |  | inhibition [6]: 34% |
| Oc1cccnc1O |  |  |  | inhibition [6]: < 20%; inhibition [5]: < 20% |
